In the EternaBench riboswitch data:

Tested on: MS2 coat protein
Experiment: apparent Kd, MS2 coat protein; higher = weaker binding; RNA-MaP array; FMN 200 µM where present
Outline: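 Stalled E. coli RNA polymerase transcribed the designs on Illumina sequencing-chip clusters. SNAP-549-labelled MS2 coat protein was titrated from 0.7 or 1.5 nM, doubling to 3 µM, without and then with constant ligand, in 100 mM Tris-HCl pH 7.5, 80 mM KCl, 4 mM MgCl2, BSA, DTT, yeast tRNA and Tween-20. Per-cluster binding curves were fitted to green signal normalised to red-channel RNA signal and control-cluster median Fmax. The apparent Kd is the median of the filtered fits.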

[1] = designed as: OFF switch for flavin mononucleotide, no ligand
[2] = ligand present: flavin mononucleotide, designed as: OFF switch for flavin mononucleotide
[3] = designed as: ON switch for flavin mononucleotide, no ligand
[4] = ligand present: flavin mononucleotide, designed as: ON switch for flavin mononucleotide

Sequence	apparent Kd [1] [nM]	apparent Kd [2] [nM]	apparent Kd [3] [nM]	apparent Kd [4] [nM]
CGAGAGGCAGGAUAUAGUAUUUGCGACAUGAGGAUCACCCAUGUAUAUACAGUCGCUCCGUUAGAAGGGCCAUUUC	22.8	33.2		
UAUCUAGGCGAAGGAUAUCCGUCGCGAGAUACUGGAGAAGGUCGCCUUGAUACAUGAGGAUCACCCAUGUGGCGGGUGAACCAA	37.9	16.4		
CCAUGGUGGGCAGGAUAUCGUCCAGCUUGCGGACGAGAAGGGCUAGAACAUGAGGAUCACCCAUGUGAAAAGCGGGUUGUCCAA	27.8	145		
AGAGGUCGCACAGGAUAUCAUACAUGAGGAUCACCCAUGUCAGAAAACAAAUGAGAAGGGUGCGCAUUAAUUGCUUGUGAAGAA			15.1	5.12
GUAGCUACAUGAGGAUCACCCAUGUAGGAUAUCGCUAUUGUAAUCAUGUUACAUGAUUACAAUAGCGAGAAGGACGUUAGCUAC	6.5	7.16		
GCAUUUUAUGCAGGAUAUUGAAUUCGGAUUAAACAAGAAGGGCAUAACAUGAGGAUCACCCAUGUUUUAUAGGUAUCUAUGAAC	53.1	116		
AUCAAUCGUGUAGGAUAUGCGUGGCGAAGCUAUGCAGAAGGACAUGAGGAUCACCCAUGUCUUUCUGUCUGCGUACAGACAGGA	18	43.4		
AAGCCCUGAGGAUAUCCCAACUCGCACAUGAGGAUCACCCAUGUCCUUCUCUGGGUUUCGGGAGAAGGCAGGUCUC	348	161		
UUACCACAUGAGGAUCACCCAUGUCAGGAUAUACUAUUAACUACAUUUUCUUAUUUUAGUAGAAGGGACACUUU	26	23.1		
GCGUGUUGAGGAUAUACGAACAUGUCGCCAGAUGUCAUGGUACAUGAGGAUCACCCAUGUAGAAGGUGGUACGC	263	336		
AAUAUGUUGCAGAAGGCUAUAUUGUGGUAGUACCUCAUGACAUGAGGAUCACCCAUGUUUGUGUUGGAGGAUAUGCAAUAUAUU	16.2	64.9		
GCUGCGCGAGGAUAUGCGGUUCGCGCGGUGGCCGCUGGCGGACAUGAGGAUCACCCAUGUAGAAGGCGUGCGGG	17	19.4		
AGAUGGUAGAGAGGAUAUCAUGUGCUGACAUGAGGAUCACCCAUGUAGGGACGUCGGUCCAAUUAUGAGAAGGCUCUACCAUCA			81.7	50.8
GCUGUGGCAUGAGGAUAUGCUCAGCUUUGCUGAGCAGAAGGCAUGUCAAUAGACAUGAGGAUCACCCAUGUAGUUAACACAGCA			462	32.9
AAUUUAAUACAUGAGGAUCACCCAUGUAAUACUUGUAAGAUCAAGGAUAUCAGCUCGUUUAGAGCUGAGAAGGUGAUCACAUGU			58.2	198
AACAGUACAGGAUAUACAUGAGGAUCACCCAUGUGAGAAUUAAGUGGCGUACCACAAAGUAGAAGGGUACUGGA	36.9	133		
GGGCUUUGGGAGAAGGUACAAUAAAUUAGGAGAACAUGAGGAUCACCCAUGUAAGGAUAUCCCAUGUUGUAUUAUGGUACAACC	519	273		
GGGAGUGGAGGGAAUAACAUGAGGAUCACCCAUGUAUGGGAGAGAAGGCAGAUUGGAGGGCGAUCUGAGGAUAUUUAGACUCUU			13.1	10.7
CAGGAUAGAGGAUAUACAUAGAUACAGAUUCGUGUAAUCCUACAUGAGGAUCACCCAUGUAGAAGGCUAUCCUG	14.8	28.5		
CGUUUUUAUGUAGGAUAUGCUUGUGGUAAGAUAGCAGAAGGACAUGAGGAUCACCCAUGUUAAUGAUAGAGAUUUUAUGUGGCG	37.8	61.4		
GUGCAUUCGUAGAAGGGUGACAUGAGGAUCACCCAUGUGCGCUGAGCUCAAGAUGCACCAGCGCCACAGGAUAUACGAAGCACC			54.3	84
CUCUUGUGAGGAUAUCGAAGAAAAGAAAAGAAAGAAAAGAACGAGAAGGCACAUGAGGAUCACCCAUGUAAGAA	57.2	171		
GUUAUAAAGGUAGGAUAUUGUAUUAUAAUUAAAUAAGAAGGAUCUCACAUGAGGAUCACCCAUGUAAGAGGAUCACCCAUGUAU	9.63	8.14		
